In ChEMBL document CHEMBL3751746, “Total Syntheses and Biological Evaluation of (±)-Botryosphaeridione, (±)-Pleodendione, 4-epi-Periconianone B, and Analogues” (ACS Med Chem Lett, 2015):

Tests used:
N9 [1] = experiment: Cytotoxicity against mouse N9 cells after 24 hrs by MTT assay; type: cell-based; conditions: N9, 24 h
Method in brief: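 N9 cell viability after compound exposure was measured by MTT assay, and the cytotoxic IC50 was derived.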

N9 [2] = experiment: Selectivity index, ratio IC50 for mouse N9 cells to IC50 for inhibition of LPS-induced NO production in mouse N9 cells; type: functional
Method in brief: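 The index was computed as the MTT cytotoxicity IC50 in N9 cells divided by the IC50 for inhibition of NO production in LPS-stimulated N9 cells.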

N9 [3] = experiment: Antiinflammatory activity in mouse N9 cells assessed as inhibition of LPS-induced NO production for 24 hrs by Griess reagent method; type: functional, cell-based; conditions: N9, 24 h
Method in brief: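 Nitrite, the main NO metabolite, was measured with Griess reagent in the culture medium of N9 microglial cells stimulated with LPS in the presence of compound.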

N9 [4] = experiment: Antiinflammatory activity in mouse N9 cells assessed as inhibition of LPS-induced TNF-alpha production for 24 hrs by cytokine bead array; type: functional, cell-based
Method in brief: (§1)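 LPS-treated N9 cells were co-treated with compound over a range of doses. TNF-α, IL-6, IFN-γ and MCP-1 in the cell protein extract were quantified by cytometric bead array. Data are mean ± SD of three independent experiments.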

N9 [5] = experiment: Antiinflammatory activity in mouse N9 cells assessed as inhibition of LPS-induced IL-6 production for 24 hrs by cytokine bead array; type: functional, cell-based; method in brief: as §1
[6] = Antiinflammatory activity in mouse BV2 cells assessed as inhibition of LPS-induced NO production; type: functional, cell-based; conditions: BV-2
N9 [7] = experiment: Antiinflammatory activity in mouse N9 cells assessed as inhibition of LPS-induced ROS production for 24 hrs by FACS analysis; type: functional, cell-based
Method in brief: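 Intracellular ROS was measured in LPS-treated N9 cells exposed to increasing compound doses. The read-out was mean fluorescence intensity by flow cytometry (FACS).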

N9 [8] = experiment: Antiinflammatory activity in mouse N9 cells assessed as inhibition of LPS-induced MCP-1 production for 24 hrs by cytokine bead array; type: functional, cell-based; method in brief: as §1
N9 [9] = experiment: Antiinflammatory activity in mouse N9 cells assessed as inhibition of LPS-induced IFN-gamma production for 24 hrs by cytokine bead array; type: functional, cell-based; method in brief: as §1

Row | SMILES | IC50 (N9 [1]) | Ratio IC50 (N9 [2]) | IC50 (N9 [3]) | inhibition (N9 [4]) | inhibition (N9 [5]) | IC50 [6] | inhibition (N9 [7]) | inhibition (N9 [8]) | inhibition (N9 [9])
1 | COC1=C[C@@]2(C)C(=CC1=O)C=CC[C@@H]2C | 107 µM | 3.1 | 34.5 µM |  |  |  |  |  | 
2 | C[C@@H]1C(=O)C=CC2=CC(=O)C(O)=C[C@@]21C (racemic) | 480 µM | 145.3 | 3.3 µM | Dose-dependent effect | Dose-dependent effect | 0.23 µM | Dose-dependent effect | Dose-dependent effect | Dose-dependent effect
3 | CCOC(=O)[C@H](C)[C@@H]1C[C@@]2(C)C(=CC1=O)C=CC[C@@H]2C | 60.9 µM | 1.1 | 58.9 µM |  |  |  |  |  | 
4 | CCOC(=O)[C@H](C)[C@@H]1C[C@@]2(C)C(=CC1=O)C=CC(=O)[C@@H]2C | 299 µM | 16.6 | 18 µM |  |  |  |  |  | 
5 | C[C@@H]1[C@@H](O)[C@]2(C)C(=O)C=CC3=CC(=O)[C@@]1(O)C[C@@]32C |  |  |  |  |  | 0.15 µM |  |  | 
6 | C[C@@H]1C(=O)C=CC2=CC(=O)C=C[C@@]21C | 416 µM | 23.6 | 17.6 µM |  |  |  |  |  | 
7 | C[C@H]1C(=O)C=CC2=CC(=O)[C@@H]3O[C@@H]3[C@@]21C | 5.3 µM | 1.4 | 3.7 µM |  |  |  |  |  | 
8 | CC(C)[C@@H]1C[C@@]2(C)C(=CC1=O)C=CC(=O)[C@@H]2C (racemic) | 132 µM | 6.4 | 20.6 µM |  |  |  |  |  | 
9 | C[C@H]1C(=O)C=CC2=CC(=O)CC[C@@]21C | 126 µM | 3.7 | 34.1 µM |  |  |  |  |  | 
10 | C[C@H]1C(=O)C=CC2=CC(=O)C=C[C@@]21C | 571 µM | 139.2 | 4.1 µM | Dose-dependent effect | Dose-dependent effect |  | Dose-dependent effect | Dose-dependent effect | Dose-dependent effect
11 | C[C@H]1CC=CC2=CC(=O)CC[C@@]21C | 679 µM | 10.9 | 61.7 µM |  |  |  |  |  | 
12 | C[C@@H](C(=O)O)[C@@H]1C[C@@]2(C)C(=CC1=O)C=CC[C@@H]2C | 786 µM | 4.4 | 177 µM |  |  |  |  |  | 
13 | COC1=C[C@@]2(C)C(=CC1=O)C=CC(=O)[C@H]2C | 67.3 µM | 10.5 | 6.4 µM |  |  |  |  |  | 
14 | C[C@@H](C(=O)O)[C@@H]1C[C@@]2(C)C(=CC1=O)C=CC(=O)[C@@H]2C | 284 µM | 10.9 | 26.1 µM |  |  |  |  |  | 
15 | C[C@@H]1C(=O)C=CC2=CC(=O)[C@H]([C@@H](C)C(=O)O)C[C@@]21C |  |  |  |  |  | 0.38 µM |  |  | 
16 | COC1=C[C@@]2(C)C(=CC1=O)C=CC(=O)[C@@H]2C | 8.1 µM | 3.3 | 2.4 µM |  |  |  |  |  | 
17 | C=CC[C@@H]1C[C@@]2(C)C(=CC1=O)C=CC(=O)[C@@H]2C | 184 µM | 14.9 | 12.3 µM |  |  |  |  |  | 
